# Measurements of several laboratories.
# Each line is one published result; the experiments were not run side by side.
# Observed: cell growth or viability
Compound,cell line,method,concentration,time,measurement,result
NC(=O)c1ncn([C@@H]2O[C@H](CO)[C@@H](O)[C@H]2O)n1,BHK-21,WST-1,,72 h,CC50,> 100 µM
O=S(=O)(NNc1nnc(Cl)c2ccccc12)c1ccc(F)cc1,Vero,MTT,250 µg/mL,,viability,24.9%
Cn1cnc2c1c(=O)n(CC(=O)Nc1c(Cl)cccc1Cl)c(=O)n2C,Vero,MTT,62.5 µg/mL,,viability,99.8%
C=C1CC[C@@H](O)[C@]2(C)CC[C@H]3C(=C)C(=O)O[C@@H]3[C@@H]12,CHO-K1,MTT,,72 h,CC50,31.3 µM
COC(=O)c1[nH]c(C(=O)OC)c(-c2c[nH]c3ccc(Cl)cc23)c1-c1c[nH]c2ccc(Cl)cc12,RAW264.7,resazurin,,72 h,CC50,> 10 µM
C=C1[C@@H]2[C@H]3OC(=O)C(=C)[C@@H]3CCC(=C)[C@@H]2C[C@@H]1OC(C)=O,CHO-K1,MTT,,72 h,CC50,6.9 µM
CC(=O)O[C@H]1C(=O)[C@@]2(C)[C@H]([C@H](OC(=O)c3ccccc3)[C@]3(O)C[C@H](OC(=O)[C@H](O)[C@@H](NC(=O)c4ccccc4)c4ccccc4)C(C)=C1C3(C)C)[C@]1(OC(C)=O)CO[C@@H]1C[C@@H]2O,SMMC-7721,MTT,,48 h,IC50,4.27 µM
CC(C)=CCc1c(O)c(CC=C(C)C)c2occ(-c3ccc(O)cc3)c(=O)c2c1O,RAW264.7,MTT,100 µg/mL,24 h,viability,91.4%
CCNc1nc(Nc2ccc(F)c(Cl)c2)c2ccccc2n1,Vero,MTT,500 µg/mL,,viability,6.91%
COc1ccc2c(Cc3ccccc3F)c3[n+](cc2c1OC)CCc1cc2c(cc1-3)OCO2,L929,CCK-8,,24 h,IC50,19.9 µM
